From ChEMBL document CHEMBL4033800, “Further Developments of the Phenyl-Pyrrolyl Pentane Series of Nonsteroidal Vitamin D Receptor Modulators as Anticancer Agents” (J Med Chem, 2018)
Activity calls are given as the source filed them. The rule behind the calls is not given here.

Columns and labels:
MCF7 [1] = assay: Induction of apoptosis in human MCF7 cells assessed as necrotic cells at 1 uM after 24 hrs by Annexin V-FITC/propidium iodide-staining based flow cytometry (reference value: 0.031%); format: functional
Mus musculus [2] = assay: Hypercalcemic effect in ICR mouse at 0.5 to 5 mg/kg/day, ip administered for 7 days measured on day 8 post-dose by MTB-based assay relative to control; format: ADME, organism-based; conditions: in vivo, 168 h
Summary of the method: (§1)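 Mice were dosed i.p. over a 7-day period and serum calcium was then measured. Each dose level was compared with a vehicle-treated control group (saline cited as the comparator). Data are mean ± SEM, n = 6 per group. Significance versus vehicle was reported at p < 0.05, 0.01 and 0.001.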

MCF7 [3] = assay: Induction of cell cycle arrest in human MCF7 cells assessed as accumulation at S phase at 1 uM after 24 hrs by propidium iodide-staining based flow cytometry (reference value: 31.55%); format: functional
PC-3 = assay: Antiproliferative activity against human PC3 cells after 48 hrs by MTT assay; format: functional, cell-based; conditions: PC-3, 48 h
Mus musculus [4] = assay: Hypercalcemic effect in ICR mouse at 30 mg/kg/day, ip administered for 7 days measured on day 8 post-dose by MTB-based assay relative to control; format: ADME, organism-based; conditions: in vivo, 168 h; summary of the method: as §1
MCF7 [5] = assay: Induction of apoptosis in human MCF7 cells assessed as early apoptotic cells at 1 uM after 24 hrs by Annexin V-FITC/propidium iodide-staining based flow cytometry (reference value: 1.74%); format: functional
[6] = Drug uptake in human MCF7 cells at 1 uM after 30 mins by HPLC analysis; format: ADME, cell-based; conditions: mcf7, 0.5 h
Summary of the method: (§2)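 MCF7 cells were given 1 µM compound in medium with 10% FBS for 10 or 30 min. Cells and medium were extracted separately with chloroform/methanol (3:1, v/v) and analysed by HPLC. Mean ± SEM, n = 3.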

Caco-2 = assay: Antiproliferative activity against human Caco2 cells after 48 hrs by MTT assay; format: functional, cell-based; conditions: Caco-2, 48 h
MCF7 [7] = assay: Induction of apoptosis in human MCF7 cells assessed as viable cells at 1 uM after 24 hrs by Annexin V-FITC/propidium iodide-staining based flow cytometry (reference value: 98.2%); format: functional; conditions: MCF7, 24 h, read-out: Activity
MCF7 [8] = assay: Induction of apoptosis in human MCF7 cells assessed as late apoptotic cells at 1 uM after 24 hrs by Annexin V-FITC/propidium iodide-staining based flow cytometry (reference value: 0.062%); format: functional
Mus musculus [9] = assay: Toxicity in BALB/c nude mouse xenografted with human MCF7 cells assessed as change in body weight at 10 mg/kg, ip administered every other day relative to control; format: organism-based; conditions: in vivo
Summary of the method: (§3)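 MCF7 cells transplanted orthotopically into the breast of athymic nude mice. Dosing at 10 mg/kg i.p. in vehicle of polyoxyethylated castor oil/ethanol/saline 1:1:18, with vehicle and saline control groups. Body weight, tumor volume and serum calcium followed.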

Vitamin D3 receptor = target: T1, Vitamin D3 receptor (Homo sapiens, UniProt P11473); assay: Displacement of fluormone VDR red from human full length VDR after 4 hrs by fluorescence polarization assay
T1 sequence (P11473 whole entry): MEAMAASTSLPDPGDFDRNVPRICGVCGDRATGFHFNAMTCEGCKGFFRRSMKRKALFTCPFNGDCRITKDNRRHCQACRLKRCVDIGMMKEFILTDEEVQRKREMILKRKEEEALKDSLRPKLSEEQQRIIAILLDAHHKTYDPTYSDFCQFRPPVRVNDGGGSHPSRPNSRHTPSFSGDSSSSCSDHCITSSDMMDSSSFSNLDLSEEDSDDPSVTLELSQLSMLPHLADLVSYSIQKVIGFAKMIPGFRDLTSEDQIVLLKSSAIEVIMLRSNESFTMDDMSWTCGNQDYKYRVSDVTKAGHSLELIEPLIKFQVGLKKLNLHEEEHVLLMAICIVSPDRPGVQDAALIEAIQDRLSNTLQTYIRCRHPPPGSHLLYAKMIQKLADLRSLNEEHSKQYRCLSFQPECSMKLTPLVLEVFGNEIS

Mus musculus [10] = assay: Toxicity in BALB/c nude mouse xenografted with human MCF7 cells assessed increase in serum calcium levels at 10 mg/kg, ip administered every other day relative to control; format: organism-based; conditions: in vivo; summary of the method: as §3
HepG2 = assay: Antiproliferative activity against human HepG2 cells after 48 hrs by MTT assay; format: functional, cell-based; conditions: HepG2, 48 h
MCF7 [11] = assay: Induction of apoptosis in human MCF7 cells xenografted in BALB/c nude mouse at 10 mg/kg, ip administered every other day by TUNEL assay; format: functional, organism-based
Summary of the method: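 Apoptosis in MCF7 orthotopic tumor sections from nude mice given 10 mg/kg i.p. was scored by TUNEL staining.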

[12] = Drug uptake in human MCF7 cells at 1 uM after 10 mins by HPLC analysis; format: ADME, cell-based; conditions: mcf7, 10 min; summary of the method: as §2
MCF7 [13] = assay: Induction of cell cycle arrest in human MCF7 cells assessed as accumulation at G0/G1 phase at 1 uM after 24 hrs by propidium iodide-staining based flow cytometry (reference value: 56.03%); format: functional
MCF7 [14] = assay: Antiproliferative activity against human MCF7 cells after 48 hrs by MTT assay; format: functional, cell-based; conditions: MCF7, 48 h
MCF7 [15] = assay: Antitumor activity against human MCF7 cells xenografted in BALB/c nude mouse assessed as tumor growth inhibition at 10 mg/kg, ip administered every other day; format: functional, organism-based; summary of the method: as §3
MCF7 [16] = assay: Induction of cell cycle arrest in human MCF7 cells assessed as accumulation at G2/M phase at 1 uM after 24 hrs by propidium iodide-staining based flow cytometry (reference value: 12.41%); format: functional
L02 = assay: Antiproliferative activity against human L02 cells after 48 hrs by MTT assay; format: cell-based; conditions: L02, 48 h
Mus musculus [17] = assay: Hypercalcemic effect in ICR mouse at 0.5 ug/kg, ip administered for 7 days measured on day 8 post-dose by MTB-based assay relative to control; format: ADME, organism-based; conditions: in vivo, 0.0005 mg/kg, 168 h; summary of the method: as §1
Mus musculus [18] = assay: Hypercalcemic effect in ICR mouse assessed as serum calcium levels at 5 ug/kg, ip administered for 7 days measured on day 8 post-dose by MTB-based assay (reference value: 7.05 mg/dl); format: ADME, organism-based; conditions: in vivo, 0.005 mg/kg, 168 h; summary of the method: as §1
[19] = Half life in iv dosed Sprague-Dawley rat; format: ADME, organism-based; conditions: in vivo
[20] = Drug metabolism in human MCF7 cells at 1 uM after 24 hrs by HPLC analysis; format: ADME, cell-based; conditions: read-out: Drug metabolism
Summary of the method: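 MCF7 cells were incubated 24 h with 1 µM compound, alongside a medium-only incubation without cells. Mixtures were extracted with chloroform/methanol (3:1, v/v) and quantified by HPLC. Mean ± SEM, n = 3.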

SMILES: CCN(CC)CCNC(=O)c1ccc(C(CC)(CC)c2ccc(OCCC(O)(CC)CC)c(C)c2)n1CC
- Activity (MCF7 [1]): 0.24%
- Activity (Mus musculus [2]): Non-Toxic
- Activity (MCF7 [3]): 26.31%
- IC50 (PC-3): 3350 nM
- Activity (Mus musculus [4]): Toxic
- Activity (MCF7 [5]): 7.74%
- Drug uptake [6]: Active
- IC50 (Caco-2): 1630 nM
- viability at 1 µM (MCF7 [7]): 89.2%
- Activity (MCF7 [8]): 2.81%
- Activity (Mus musculus [9]): Non-Toxic
- IC50 (Vitamin D3 receptor): 271 nM
- Activity (Mus musculus [10]): Non-Toxic
- IC50 (HepG2): 230 nM
- Activity (MCF7 [11]): Active
- Drug uptake [12]: Active
- Activity (MCF7 [13]): 68.92%
- IC50 (MCF7 [14]): 550 nM
- TGI (MCF7 [15]): Active
- Activity (MCF7 [16]): 4.77%
- IC50 (L02): 2290 nM

SMILES: C=C1/C(=C\C=C2/CCC[C@]3(C)[C@@H]([C@H](C)CCCC(C)(C)O)CC[C@@H]23)C[C@@H](O)C[C@@H]1O [CALCITRIOL]
- Activity (MCF7 [1]): 0.15%
- Activity (Mus musculus [17]): Non-Toxic
- Activity (MCF7 [3]): 23.9%
- Activity (MCF7 [5]): 6.59%
- Drug uptake [6]: 10.4%
- viability at 1 µM (MCF7 [7]): 89.8%
- Activity (MCF7 [8]): 3.44%
- Activity (Mus musculus [18]): 11.04 mg/dL
- half-life [19]: 4.27 h
- Drug uptake [12]: 6.5%
- Activity (MCF7 [13]): 63.49%
- Activity (MCF7 [16]): 12.61%
- metabolised at 24 h, 1 µM [20]: 27%
